In the RNAGym collection of RNA variant scans (doi:10.1126/science.aae0568):
This sample holds only a part of the variants without activity.

B1: tRNA (parent)
chain: GUUCCGUUGGCGUAAUGGUAACGCGUCUCCCUCCUAAGGAGAAGACUGCGGGUUCGAGUCCCGUACGGAACG

Variants of: B1
Test: yeast fitness relative to wild type (ratio to wild type); higher = fitter; tRNA-Arg(CCU), competitive growth, 37 C, YPD
How it was run: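 For this measurement, the tRNA-Arg(CCU) gene was varied by chemical synthesis at a 3% per-site mutation rate across 69 sites, and each variant was placed at the native genomic locus in Saccharomyces cerevisiae. The pooled strains went through a 24-hour competition in YPD at 37°C in six parallel replicates, with amplicons from start and end populations read by 100-nucleotide paired-end sequencing. Darwinian fitness relative to wild type followed from the change in each genotype's frequency. Genotypes needed ≥ 100 starting reads, and estimates < 0.5 were set to 0.5.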

| Variant | yeast fitness |
| --- | --- |
| U3A G50A | 0.853 |
| U3A U8A C31G A40C C66U | ≤ 0.5 |
| U3A C11G A14C C62U G63A | ≤ 0.5 |
| U3A C30G G38C A69C | 0.671 |
| U3A C24U A40U G50C A70U | ≤ 0.5 |
| U3A C24U G39A C55A | ≤ 0.5 |
| U3A G10C A36U A40C C60G A70G | ≤ 0.5 |
| U3A U16C C27G A36U G39C U53A A70G | ≤ 0.5 |
| U3A C29G A57G | ≤ 0.5 |
| U3A C5U A21G A43C | 0.526 |
| U3A C11G A40G U53G G68C | 0.654 |
| U3A C11U C29A A42G | 0.629 |
| U3A C24U G39A | ≤ 0.5 |
| U3A C24G C31U C62A | ≤ 0.5 |
| U3A U19A G68C | 0.712 |
| U3A C30G C55U | 0.673 |
| U3A G9A U28G | ≤ 0.5 |
| U3C A14C A45C C60G | 0.591 |
| U3A U13A | 1.04 |
| U3A U13C | 0.955 |
| U3A U13G | 0.729 |
| U3C A14G C30U A45C C46G A65G | ≤ 0.5 |
| U3A G9C A20C A21C G25A G56A U64C | 0.73 |
| U3A G12C U13C A69U | 1.13 |

| Variant | yeast fitness |
| --- | --- |
| U3A G12C U13C A69C | 0.732 |
| U3A C29G G38A C62G | ≤ 0.5 |
| U3A C5A G6C A14C G48C C55U G63U | ≤ 0.5 |
| U3A C5U U28A G58A | 0.5 |
| U3A G18A C22U A65U | ≤ 0.5 |
| U3A G52C | 0.645 |
| U3A U8A U32A U47A A57U | ≤ 0.5 |
| U3A C5U C22G U53G | ≤ 0.5 |
| U3A G6C C34G G38C A45G U59G | ≤ 0.5 |
| U3A C49U G63A | 0.764 |
| U3A C29G | 0.575 |
| U3A C5G A21U C22U U32A C49G | 0.599 |
| U3A C11G G23C | 0.501 |
| U3A C24G C29U A36G A43U | ≤ 0.5 |
| U3C A14G C22A C27G G39C | ≤ 0.5 |
| U3A U8C A14C C61U | ≤ 0.5 |
| U3A U35G A43U A57C C62A C66A | ≤ 0.5 |
| U3A C29A A37G | ≤ 0.5 |
| U3A G10A C27U A40U | ≤ 0.5 |
| U3A C60U C66G | 0.658 |
| U3A G12C A21C A36C G68C | ≤ 0.5 |
| U3A C33U A45C | ≤ 0.5 |
| U3A G18A C22U C61A | ≤ 0.5 |
| U3A C11A C33U C60U A65U | ≤ 0.5 |

| Variant | yeast fitness |
| --- | --- |
| U3A C31G C66U | 0.641 |
| U3A U53C C55U | ≤ 0.5 |
| U3A C31A C34A A37C G68C | ≤ 0.5 |
| U3A C24U A45C | 0.688 |
| U3A C27U G41C U64C A70C | 0.896 |
| U3A U19C C22G C31G A69C | ≤ 0.5 |
| U3A C31U A36C | 0.571 |
| U3A C31U | 1.02 |
| U3A U26C C31U G52A | ≤ 0.5 |
| U3A C11G G17C C24G C46A | ≤ 0.5 |
| U3A G18A C22U U64C | ≤ 0.5 |
| U3A G17C A20C U28A C46A | ≤ 0.5 |
| U3A U19G A36C | ≤ 0.5 |
| U3A C5U A42C A43U G56C C66U | ≤ 0.5 |
| U3A C5A G6C A15G U16A U26G | 0.512 |
| U3A U26C | 0.884 |
| U3A G17A C22U C66U | 0.616 |
| U3A C33G C34G U35A G44A | 0.556 |
| U3A U13G C22U A40U C66G | 0.627 |
| U3A C27G C31U C33U A42C | ≤ 0.5 |
| U3A C5G C55U G67C | 0.599 |
| U3A G51A U53C | 0.648 |
| U3A U8A U13C C31G A40C | ≤ 0.5 |
| U3A C11G G17C C24G C46A A65U | ≤ 0.5 |

| Variant | yeast fitness |
| --- | --- |
| U3C A14U A20C C30G G58A A65G | ≤ 0.5 |
| U3A C30G A57C G58C | ≤ 0.5 |
| U3A U19A A70C | 0.812 |
| U3A C30G U64A A69C | ≤ 0.5 |
| U3A U8A G25C C30A U54C | ≤ 0.5 |
| U3A C27A A43G | 0.586 |
| U3A C22G C29G C46U A70U | ≤ 0.5 |
| U3A U35G A43U A57C | ≤ 0.5 |
| U3A C49U C60U A70G | 0.551 |
| U3A C55U G68C | 0.573 |
| U3A C11U A69U | 0.627 |
| U3A U19A | 1.02 |
| U3A U47C G51A U53C | ≤ 0.5 |
| U3A C31U U47C | 0.871 |
| U3A U47A | 0.744 |
| U3A U47C | 0.835 |
| U3A U7A G23C A42C U47A C49G | ≤ 0.5 |
| U3A C11G C22A C33G | ≤ 0.5 |
| U3C A14C A45C | ≤ 0.5 |
| U3A C66G G68C | 0.623 |
| U3A G68C A69C | ≤ 0.5 |
| U3A G9C A20G C29A | ≤ 0.5 |
| U3A G38C | 0.611 |
| U3A G52A C60A A69G | ≤ 0.5 |

| Variant | yeast fitness |
| --- | --- |
| U3A U7A C22U C49A | ≤ 0.5 |
| U3A C24G C31U C62U A65C | ≤ 0.5 |
| U3A G23A A69C | 0.571 |
| U3A G6C A20U A36U | 0.571 |
| U3A G9A A20G | 0.665 |
| U3A G41C U53G | ≤ 0.5 |
| U3A C33U A43C | ≤ 0.5 |
| U3A G12C U19C | ≤ 0.5 |
| U3A U7A A69U | ≤ 0.5 |
| U3A C22A C33A A36U U53A U54A | ≤ 0.5 |
| U3C A14U A20C C30G C55U | ≤ 0.5 |
| U3A G18A C22U U64C A70G | ≤ 0.5 |
| U3A C60A C61U A69U | 0.597 |
| U3A G41A | 0.754 |
| U3A G41C | 0.694 |
| U3A U7A C49A | 0.542 |
| U3A G25A C49G A65G | ≤ 0.5 |
| U3A U32A U59G | 0.585 |
| U3A C29U C31A A40C | 0.631 |
| U3A C31U A36C A65U | ≤ 0.5 |
| U3A G48A G67A | 0.541 |
| U3A C46A | 1.05 |
| U3A C24G C31U C61A | 0.533 |
| U3A G9C C33G A42U A43U A65C G68C | ≤ 0.5 |

| Variant | yeast fitness |
| --- | --- |
| U3A C30G C31U G67C | ≤ 0.5 |
| U3A C22G G48A | 0.544 |
| U3A G44C | 0.879 |
| U3A C5U | 0.85 |
| U3A G9C A20G C29A G67U | 0.633 |
| U3A C30U C31U G52A | ≤ 0.5 |
| U3A G38A G48A | 0.54 |
| U3A G25A C49G A65G A69U | ≤ 0.5 |
| U3A G12A A14U C46A | ≤ 0.5 |
| U3A C5U C62A | ≤ 0.5 |
| U3A G9A G48A | 0.621 |
| U3A U19C C22G A45U | ≤ 0.5 |
| U3A G6A A37C C55G G58C | ≤ 0.5 |
| U3A G38C C49U | ≤ 0.5 |
| U3A U32C | 1 |
| U3A C11A C29U A57C | ≤ 0.5 |
| U3A C27A A42G C46G | ≤ 0.5 |
| U3A U59C | 0.884 |
| U3A G38A A57U C62U | ≤ 0.5 |
| U3A C5G G67C | 1 |
| U3A U32C A69U | 0.685 |
| U3A G10A C30U C60G | ≤ 0.5 |
| U3A G68C | 0.822 |
| U3A U16C C46U C49U | ≤ 0.5 |

| Variant | yeast fitness |
| --- | --- |
| U3A C30U G50C | ≤ 0.5 |
| U3A G58C | 0.987 |
| U3A C11U A37U G41A G52C A57C | ≤ 0.5 |
| U3A U16C A20C G67A | 0.541 |
| U3A G12C U28C G56A C60G | ≤ 0.5 |
| U3A G39C | 0.822 |
| U3A G39A | 0.888 |
| U3A G10C A36U A40C A65G | ≤ 0.5 |
| U3A C31U G63C G67C A69U | 0.558 |
| U3A C5A G12C G25A C30U A69C | ≤ 0.5 |
| U3A C11G C31G C62A | ≤ 0.5 |
| U3A C30G G38C | 0.987 |
| U3A G12C G58A | 0.579 |
| U3A C30U A43C | 0.554 |
| U3A C30G U54C | 0.502 |
| U3A C49A A69U | 0.558 |
| U3A C5A C30G G38C C60G | ≤ 0.5 |
| U3A C46U C49U U53C | ≤ 0.5 |
| U3A C11U C55G C60G | ≤ 0.5 |
| U3A C55U G56C | ≤ 0.5 |
| U3A C27U C55A | 0.535 |
| U3A U13G C22U A40U C55G A70G | ≤ 0.5 |
| U3A G17A C22U G48A C62A | ≤ 0.5 |
